Reference: ChEMBL document CHEMBL3351938, “C5-Alkyl-2-methylurea-Substituted Pyridines as a New Class of Glucokinase Activators” (ACS Med Chem Lett, 2014)
Calls of active or inactive are those of the source. The rule behind the calls is not given here.

Each compound was assayed on Mus musculus (assay: Antidiabetic activity in fasted ob/ob mouse assessed as reduction in blood glucose AUC compound administered orally 30 mins prior glucose challenge by oral glucose tolerance test relative to control).
Format: functional, organism-based
Outline: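 OGTT in fasted ob/ob mice with oral doses of 0.3, 1, 3 and 10 mg/kg; blood glucose AUC compared to vehicle by two-way ANOVA.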
With `CCn1nccc1Oc1cc(C[C@H]2C[C@](C)(O)C2)cnc1NC(=O)NC` the Activity was “Dose-dependent effect”.

Each compound was assayed on Mus musculus (assay: Antidiabetic activity in C57Bl/6 mouse assessed as reduction in blood glucose AUC at 30 mg/kg, po administered 30 mins prior glucose challenge by oral glucose tolerance test).
Format: functional, organism-based
Parameters: dose 30 mg/kg
Outline: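 Oral dose–response OGTT in C57Bl/6 mice at 3, 10 and 30 mg/kg; blood glucose area-under-curve assessed; significance versus vehicle by two-way ANOVA.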
With `CCn1nccc1Oc1cc(CC2CCOCC2)cnc1NC(=O)NC` the Activity was “Active”.

These compounds were tested against T1, Hexokinase-4 (Homo sapiens) (UniProt P35557) (assay: Activity of activated human recombinant Glucokinase assessed as maximum glucose phosphorylation measured over 5 mins by spectrophotometry relative to unactivated enzyme).
T1 sequence (whole entry): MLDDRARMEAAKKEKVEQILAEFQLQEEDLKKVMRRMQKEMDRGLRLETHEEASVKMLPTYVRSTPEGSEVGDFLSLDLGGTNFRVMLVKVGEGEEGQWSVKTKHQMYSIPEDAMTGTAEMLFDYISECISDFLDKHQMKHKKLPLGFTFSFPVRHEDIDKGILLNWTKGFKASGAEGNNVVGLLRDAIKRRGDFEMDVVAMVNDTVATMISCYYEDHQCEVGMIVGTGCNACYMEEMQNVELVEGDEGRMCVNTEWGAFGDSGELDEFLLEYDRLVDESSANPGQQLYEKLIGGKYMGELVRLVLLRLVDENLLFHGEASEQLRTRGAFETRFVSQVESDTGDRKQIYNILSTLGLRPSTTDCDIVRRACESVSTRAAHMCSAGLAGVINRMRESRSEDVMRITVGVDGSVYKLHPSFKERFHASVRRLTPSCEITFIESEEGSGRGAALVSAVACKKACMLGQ
Outline: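 Recombinant human GK; V_max is the maximal velocity of glucose phosphorylation by activated GK divided by that of unactivated GK; n = 2.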
Work on `CNC(=O)Nc1ncc(CC2CCOCC2)cc1Oc1ccnn1C(C)C` yielded a Ratio of 0.6.
`CCn1nccc1Oc1cc(CN2CCOCC2)cnc1NC(=O)NC` was tested, and the Ratio was 0.78.
Work on `CCn1nccc1Oc1cc(C[C@H]2C[C@@H](O)C2)cnc1NC(=O)NC` yielded a Ratio of 0.88.
`CCn1nc(COC)cc1Oc1cc(CC2CCOCC2)cnc1NC(=O)NC` was tested, and the Ratio was 0.71.
For `CCn1nccc1Oc1cc(C[C@H]2CC[C@](C)(O)CC2)cnc1NC(=O)NC`, the Ratio was 0.71.
For `CCn1nccc1Oc1cc(C[C@H]2C[C@@](C)(O)C2)cnc1NC(=O)NC`, the Ratio was 0.8.
`CCc1ncccc1Oc1cc(CC(C)C)cnc1NC(=O)NC` showed a Ratio of 0.82.
`CCn1nccc1Oc1cc(C[C@@H]2CCO[C@@H](COC)C2)cnc1NC(=O)NC` was tested, and the Ratio was 0.78.
`CCc1ncccc1Oc1cc(CCCOC)cnc1NC(=O)NC` gave a Ratio of 0.78.
In the case of `CCn1nccc1Oc1cc(C[C@H]2C[C@H](O)C2)cnc1NC(=O)NC`, the Ratio is reported as 0.96.
`CCOCCc1cnc(NC(=O)NC)c(Oc2cccnc2CC)c1` showed a Ratio of 0.7.
Compound `CCn1nccc1Oc1cc(C(O)C2CCOCC2)cnc1NC(=O)NC` (stereo unspecified) has a Ratio of 0.82.
`CCn1nccc1Oc1cc(C[C@H]2CC[C@@H](O)CC2)cnc1NC(=O)NC` showed a Ratio of 0.66.
Work on `CCn1nccc1Oc1cc(C[C@H]2CC[C@@](C)(O)CC2)cnc1NC(=O)NC` yielded a Ratio of 0.82.
`CCc1ncccc1Oc1cc(CC2CCCCC2)cnc1NC(=O)NC` was tested, and the Ratio was 0.73.
Work on `CCn1nccc1Oc1cc(CCCC(C)(C)O)cnc1NC(=O)NC` yielded a Ratio of 0.75.
For `CCc1ncccc1Oc1cc(CC2CCOCC2)cnc1NC(=O)NC`, the Ratio was 0.75.
Work on `CCn1nccc1Oc1cc(C[C@H]2CCO[C@H](COC)C2)cnc1NC(=O)NC` yielded a Ratio of 0.76.
`CCc1ncccc1Oc1cc(CCCCO)cnc1NC(=O)NC` showed a Ratio of 0.86.
In the case of `CCc1ncccc1Oc1cc(CCCCOC)cnc1NC(=O)NC`, the Ratio is reported as 0.74.
`CCn1nccc1Oc1cc(CCCCOC)cnc1NC(=O)NC` showed a Ratio of 0.83.
Work on `CCn1nccc1Oc1cc(C[C@H]2CC[C@H](O)CC2)cnc1NC(=O)NC` yielded a Ratio of 0.79.
`CCc1ncccc1Oc1cc(CCCC(C)(C)O)cnc1NC(=O)NC` gave a Ratio of 0.73.
`CCn1nccc1Oc1cc(CC2CCOCC2)cnc1NC(=O)NC` was tested, and the Ratio was 0.8.
